Data published in ChEMBL document CHEMBL4828730, “Gemfibrozil derivatives as activators of soluble guanylyl cyclase - A structure-activity study” (Eur J Med Chem, 2021).
Active and inactive are the calls of the source. The rule behind the calls is not given here.

Key:
[1] = target: T1, Soluble guanylate cyclase alpha1/beta1 complex (Homo sapiens) (UniProt Q02153+Q02108); assay: (§1) Activation of full length human sGC alpha1/beta1 subunit containing heme in ferric state expressed in Sf9 insect cells using […] incubated for 15 mins by [32P]GTP assay
In short: (§2)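 Reaction started at 37°C with 1 mM GTP/[α-32P]GTP for 15 min, then stopped by zinc carbonate precipitation. Single-dose test at 100 μM relative to vehicle; concentration-response gives EC50 as mean ± SD.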

[2] = target: T2, Soluble guanylate cyclase alpha1/beta1 complex (Homo sapiens, UniProt Q02108+Q02153); assay: as §1; in short: as §2
T2 sequence (Q02153 whole entry): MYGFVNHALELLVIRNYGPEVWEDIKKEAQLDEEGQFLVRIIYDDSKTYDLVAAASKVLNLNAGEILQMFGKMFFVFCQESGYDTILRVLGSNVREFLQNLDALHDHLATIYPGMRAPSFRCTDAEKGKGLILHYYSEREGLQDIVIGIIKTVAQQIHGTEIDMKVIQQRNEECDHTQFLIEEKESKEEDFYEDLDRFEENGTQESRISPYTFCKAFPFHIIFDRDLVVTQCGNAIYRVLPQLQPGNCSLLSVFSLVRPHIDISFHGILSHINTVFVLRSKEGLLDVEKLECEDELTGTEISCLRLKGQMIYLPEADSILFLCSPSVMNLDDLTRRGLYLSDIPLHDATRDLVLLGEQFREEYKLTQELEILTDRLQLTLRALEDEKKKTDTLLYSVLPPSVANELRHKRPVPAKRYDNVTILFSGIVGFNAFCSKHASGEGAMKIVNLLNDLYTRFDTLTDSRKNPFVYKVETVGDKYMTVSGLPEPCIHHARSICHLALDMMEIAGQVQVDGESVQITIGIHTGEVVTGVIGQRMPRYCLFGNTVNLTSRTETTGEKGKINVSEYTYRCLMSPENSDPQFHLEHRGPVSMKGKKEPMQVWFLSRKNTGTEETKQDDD
T2 sequence (Q02108 whole entry): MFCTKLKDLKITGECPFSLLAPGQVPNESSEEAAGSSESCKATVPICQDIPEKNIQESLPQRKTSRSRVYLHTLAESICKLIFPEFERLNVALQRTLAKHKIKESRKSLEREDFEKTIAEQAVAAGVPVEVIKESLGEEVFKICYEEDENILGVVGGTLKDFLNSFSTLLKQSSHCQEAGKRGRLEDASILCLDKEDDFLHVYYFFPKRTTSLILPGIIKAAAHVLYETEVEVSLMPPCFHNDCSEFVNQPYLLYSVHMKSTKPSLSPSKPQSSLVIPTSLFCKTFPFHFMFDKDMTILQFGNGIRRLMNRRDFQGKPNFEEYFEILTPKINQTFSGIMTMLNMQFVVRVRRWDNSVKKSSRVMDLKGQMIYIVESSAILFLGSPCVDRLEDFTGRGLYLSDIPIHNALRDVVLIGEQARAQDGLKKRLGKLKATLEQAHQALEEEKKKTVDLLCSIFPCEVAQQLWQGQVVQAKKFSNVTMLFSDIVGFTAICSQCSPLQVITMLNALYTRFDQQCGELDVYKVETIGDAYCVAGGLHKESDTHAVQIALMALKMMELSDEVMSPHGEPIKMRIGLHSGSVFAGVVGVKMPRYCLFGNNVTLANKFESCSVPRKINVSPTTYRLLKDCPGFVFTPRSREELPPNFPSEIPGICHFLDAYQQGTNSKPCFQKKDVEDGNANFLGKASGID

[3] = target: T1, Soluble guanylate cyclase alpha1/beta1 complex (Homo sapiens); assay: Activation of full length human sGC alpha1/beta1 subunit containing heme in ferric state expressed in Sf9 insect cells using […] incubated for 15 mins at 100 uM incubated for 10 mins by [32P]GTP assay relative to control; conditions: filed as activator; in short: as §2
[4] = tested on: Thoracic aorta; assay: Vasodilation activity in C57Bl6 mouse thoracic aorta assessed as inhibition of phenylephrine-induced contractions; type: functional, tissue-based; conditions: for minimal effective concentration: read-out: MEC
In short: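 Isolated mouse aortic rings on a wire myograph, equilibrated 80 min in carbogen-gassed Krebs-Henseleit pH 7.4. Rings were precontracted with 500 nM phenylephrine plus 100 nM 5-hydroxytryptamine to submaximal tension, then given cumulative compound doses while isometric tension was recorded. IC50 was derived by nonlinear regression.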

Row | SMILES | Activity [1] | EC50 [2] | fold change (FC) [3] | IC50 [4] | minimal effective concentration [4]
1 | O=C(O)CCCCCSc1ccccc1 | inactive | – | – | – | –
2 | CC(=O)N(CCCC(C)(C)C(=O)O)c1cc(C)ccc1C | inactive | – | – | – | –
3 | Cc1ccc(C)c(OCCCC(C)(C)C(=O)NCCCCCCNC(=O)C(C)(C)CCCOc2cc(C)ccc2C)c1 | inactive | – | – | – | –
4 | Cc1ccc(C(C)C)c(OCCCC(C)(C)C(=O)O)c1 | – | 166 µM | 2.6 | 71 µM | 10 µM
5 | Cc1ccc(C)c(N(CCCC(C)(C)C(=O)O)C(=O)CCCCC(=O)N(CCCC(C)(C)C(=O)O)c2cc(C)ccc2C)c1 | – | 119 µM | 2.2 | 261 µM | 10 µM
6 | CCCCCCNC(=O)C(C)(C)CCCOc1cc(C)ccc1C | inactive | – | – | – | –
7 | Cc1ccccc1OCCCC(C)(C)C(=O)O | inactive | – | – | – | –
8 | Cc1ccc(C)c(OCCCC(C)(C)C(=O)O)c1 [GEMFIBROZIL] | – | 624 µM | 4 | 310 µM | 30 µM
9 | CNC(=O)C(C)(C)CCCOc1cc(C)ccc1C | inactive | – | – | – | –
10 | Cc1ccc(C)c(OCCCCC(=O)O)c1 | – | 707 µM | 2.9 | 812 µM | 100 µM
11 | Cc1ccc(C)c(OCCCC(C)(C)C(=O)NCCNC(=O)C(C)(C)CCCOc2cc(C)ccc2C)c1 | inactive | – | – | – | –
12 | CCCCCCC(CCCOc1cc(C)ccc1C)C(=O)O (stereo not given) | – | 128 µM | 4.1 | 45 µM | 10 µM
13 | CCCC(=O)N(CCCC(C)(C)C(=O)O)c1cc(C)ccc1C | inactive | – | – | – | –
14 | Cc1ccc(C)c(OCC(=O)O)c1 | inactive | – | – | – | –
15 | CCCCCC(=O)N(CCCC(C)(C)C(=O)O)c1cc(C)ccc1C | inactive | – | – | – | –
16 | Cc1ccc(C)c(OCCCC(=O)O)c1 | inactive | – | – | – | –
17 | CCNC(=O)C(C)(C)CCCOc1cc(C)ccc1C | inactive | – | – | – | –
18 | Cc1ccc(C)c(OCCCC(C)(C)C(N)=O)c1 | inactive | – | – | – | –
19 | Cc1ccc(C)c(OCCCC(C)(C)C(=O)NCCCCNC(=O)C(C)(C)CCCOc2cc(C)ccc2C)c1 | inactive | – | – | – | –
20 | CCCCNC(=O)C(C)(C)CCCOc1cc(C)ccc1C | inactive | – | – | – | –
21 | O=C(O)CCCCCOc1ccccc1 | inactive | – | – | – | –
22 | Cc1ccc(C)c(NCCCC(C)(C)C(=O)O)c1 | – | 50 µM | 2.9 | 721 µM | 100 µM
23 | Cc1ccc(C)c(OCCCCCC(=O)O)c1 | – | 389 µM | 2.1 | > 1000 µM | 300 µM
24 | CCC(CCCOc1cc(C)ccc1C)C(=O)O (stereo not given) | inactive | – | – | – | –
